In the array DNA melting data of Ke et al. (doi:10.1101/2024.01.08.574731):

Experiments:
[1] = folding enthalpy; higher = less favourable; fluorescence melt of hairpins on a sequencing array, two-state fit; settings: sodium 0.088 M
Summary of the method: (§1)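 Folding enthalpy and melting temperature come from bootstrapped two-state fits to Cy3 fluorescence of library hairpins carrying annealed Cy3 and quencher oligos on a sequenced MiSeq flow cell. Imaging was done in 50 mM Na-HEPES pH 8.0, 25 mM NaCl, stepping by 2.5 °C up to 60 °C, and signals were normalised to pre-quench Cy3 and to control constructs. Results of four replicates were combined by inverse variance, and fitted temperatures were raised by 9.35 °C to match UV melts.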

[2] = melting temperature; fluorescence melt of hairpins on a sequencing array, two-state fit, raised by 9.35 °C to match UV melts; settings: sodium 0.088 M
Summary of the method: as §1

GGATACGAAAGTATCTCC ((((((....)))..))) showed a folding enthalpy [1] of -13.3 kcal/mol and a Tm [2] of 46.2 °C.
GCGTCGCGAAAGCCCCGC (((..((....))..))) showed a folding enthalpy [1] of -19.7 kcal/mol and a Tm [2] of 43.6 °C.
With GAAATGGGAAACCGTTTC ((((.((....)).)))) the folding enthalpy [1] was -33.4 kcal/mol and the Tm [2] was 43.6 °C.
Work on GTCGGCGGAAACGTCGGC (.((.((....)).)).) yielded a folding enthalpy [1] of -35.5 kcal/mol and a Tm [2] of 54 °C.
In the case of GCATTGGAAACAATGC ((((((....)))))), the folding enthalpy [1] is reported as -39.4 kcal/mol and the Tm [2] is reported as 57.7 °C.
For GTAATGAAAATTAC (((((....))))), the folding enthalpy [1] was -15.6 kcal/mol and the Tm [2] was 34.1 °C.
Work on GTATTCGGAAACGAATAC (((((((....))))))) yielded a folding enthalpy [1] of -48.2 kcal/mol and a Tm [2] of 56.8 °C.
For GCAGGAGGAAACTTCTGC ((((.((....)).)))), the folding enthalpy [1] was -39.5 kcal/mol and the Tm [2] was 49.9 °C.
Work on GCAGTTACGAAAGTATGC (((..(((....)))))) yielded a folding enthalpy [1] of -21.6 kcal/mol and a Tm [2] of 33.9 °C.
For GCGTTGGGAAACCAGCGC (((.(((....))).))), the folding enthalpy [1] was -45.2 kcal/mol and the Tm [2] was 58.3 °C.
In the case of GTCCAGCGAAAGCTTGAC (((.(((....))).))), the folding enthalpy [1] is reported as -26.2 kcal/mol and the Tm [2] is reported as 49.1 °C.
Sequence GGAGCACCGAAAGGTTCC (((..(((....)))))) has a folding enthalpy [1] of -11.3 kcal/mol and a Tm [2] of 30.2 °C.
In the case of GTTCGAGGAAACTTGAAC ((((.((....)).)))), the folding enthalpy [1] is reported as -32.4 kcal/mol and the Tm [2] is reported as 44.5 °C.
With GATCAGTATACTGATC ((((((....)))))) the folding enthalpy [1] was -45 kcal/mol and the Tm [2] was 54.3 °C.
In the case of GCCGTGCGAAAGCTCTGC ((.(.((....)).).)), the folding enthalpy [1] is reported as -12.2 kcal/mol and the Tm [2] is reported as 37.7 °C.
Work on GGTAGCGGAAACGCTGTC (..((((....))))..) yielded a folding enthalpy [1] of -13.4 kcal/mol and a Tm [2] of 34.8 °C.
GTTGTAGGAAACTATAAC (((.(((....))).))) showed a folding enthalpy [1] of -24.6 kcal/mol and a Tm [2] of 34 °C.
With GGCTTAGCGAAAGCTGCC (((..(((....)))))) the folding enthalpy [1] was -23 kcal/mol and the Tm [2] was 52.5 °C.
Work on GACGCCGAAAGGCAGTC ((((((....))).))) yielded a folding enthalpy [1] of -18.2 kcal/mol and a Tm [2] of 63.7 °C.
GTTGTCGAAAGACGTAAC ((((((....)))..))) gave a folding enthalpy [1] of -11.3 kcal/mol and a Tm [2] of 31.9 °C.
For GTACTGGGAAACTAGTAC (((((.(....).))))), the folding enthalpy [1] was -36.8 kcal/mol and the Tm [2] was 42.2 °C.
GGTGCACGAAAGTGTACC (((.(((....))).))) gave a folding enthalpy [1] of -38 kcal/mol and a Tm [2] of 64.5 °C.
In the case of GCATCGGGAAACCGGTGC (((.(((....))).))), the folding enthalpy [1] is reported as -44.5 kcal/mol and the Tm [2] is reported as 59.1 °C.
For GTACCCGAAAGGGGTTAC ((((((....)))..))), the folding enthalpy [1] was -10.1 kcal/mol and the Tm [2] was 35.2 °C.
With GTACACGGAAACGCGTAC ((((.((....)).)))) the folding enthalpy [1] was -40.1 kcal/mol and the Tm [2] was 48.3 °C.
For GAAGGTGGAAACGCTTTC (((.(.(....).).))), the folding enthalpy [1] was -9.77 kcal/mol and the Tm [2] was 24.2 °C.
For GAGCCGCGAAAGCGCCTC (((.(((....))).))), the folding enthalpy [1] was -16 kcal/mol and the Tm [2] was 46.4 °C.
Work on GAGACCGGAAACGGCCTC (((.(((....))).))) yielded a folding enthalpy [1] of -28.1 kcal/mol and a Tm [2] of 50.8 °C.
GTAGGCCGAAAGGCGTAC (((.(((....))).))) showed a folding enthalpy [1] of -26.5 kcal/mol and a Tm [2] of 62.4 °C.
With GCGCCATCGAAAGATCGC (((..(((....)))))) the folding enthalpy [1] was -24.3 kcal/mol and the Tm [2] was 42.5 °C.
In the case of GGTCAGCCGAAAGGCACC (((..(((....)))))), the folding enthalpy [1] is reported as -11.4 kcal/mol and the Tm [2] is reported as 38.3 °C.
GGCGACGAAAGTCAAGCC ((((((....)))..))) showed a folding enthalpy [1] of -39.6 kcal/mol and a Tm [2] of 54.7 °C.
With GAGAGCGAAAGCTTCTC ((((((....))).))) the folding enthalpy [1] was -21.9 kcal/mol and the Tm [2] was 48 °C.
GATCGGCGGACCGATC ((((((....)))))) showed a folding enthalpy [1] of -38.8 kcal/mol and a Tm [2] of 57.2 °C.
